# Data: ChEMBL document CHEMBL5579858, “Design, synthesis, and structure-activity relationship studies of 6,7-dihydro-5H-pyrrolo[1,2-b][1,2,4]triazole derivatives as necroptosis inhibitors” (RSC Med Chem, 2024)
# System: Hepa 1-6
# Assay: Anti-necroptotic activity in mouse Hepa1-6 cells assessed as inhibition of TNFalpha/BV6/Z-VAD-induced necroptosis by measuring necroptosis recovery at 10 nM measured after 24 hrs by CCK-8 assay relative to control
# Format: functional
# Set-up: scale not given: the % may be the effect or the level left
# Settings: not given
# In short: (§1)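 Murine Hepa1-6 cells from ATCC, seeded at low density and incubated overnight. Z-VAD 10 μM added 1 h ahead. Necroptosis then induced with TNF-α 20 ng mL⁻¹ plus BV6 10 μM, together with compound, for 24 h. Viability read by CCK-8. Recovery is mean ± SD of at least two assays.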
row,SMILES,Activity
1,Cc1ccc(OCCC2CCOCC2)cc1-c1ccnc(NC(=O)c2nc3n(n2)[C@H](c2ccccc2)C[C@@H]3F)c1,111.4%
2,Cc1ccc(OCCC2CCOCC2)cc1-c1ccnc(NC(=O)c2nc3n(n2)C(c2ccccc2)CC3)c1 (stereo not given),3.7%
3,Cc1ccc(OCCN2CCOCC2)cc1-c1ccnc(NC(=O)c2nc3n(n2)[C@H](c2ccccc2)C[C@@H]3F)c1,102.4%
4,Cc1ccc(OCC(C)(C)O)cc1-c1ccnc(NC(=O)c2nc3n(n2)C(c2ccccc2)CC3)c1 (stereo not given),3.8%
5,Cc1ccc(OCCCC(C)(C)O)cc1-c1ccnc(NC(=O)c2nc3n(n2)[C@H](c2ccccc2)C[C@H]3F)c1 (relative stereo),6.3%
6,Cc1ccc(OCCCC(C)(C)O)cc1-c1ccnc(NC(=O)c2nc3n(n2)C(c2ccccc2)CC3)c1 (stereo not given),5.5%
7,Cc1ccc(OCCCC(C)(C)O)cc1-c1ccnc(NC(=O)c2nc3n(n2)[C@@H](c2ccccc2)C[C@H]3F)c1 (relative stereo),100.5%

# System: not listed separately
# Assay: AUClast in Sprague-Dawley rat at 3 mg/kg, po by LC-MS/MS analysis
# Format: ADME, organism-based
# Settings: in vivo
# In short: (§2)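 Male Sprague Dawley rats, N = 3. Single oral dose of 3 mg kg⁻¹ in DMSO/0.5% HMPC (5/95, v/v). Blood taken at 0.25, 0.5, 1, 2, 4, 8 and 24 h. Serum drug levels measured by LC-MS/MS. Parameters reported as means.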
row,SMILES,AUC(0-t)
1,Cc1ccc(OCCN2CCOCC2)cc1-c1ccnc(NC(=O)c2nc3n(n2)[C@H](c2ccccc2)C[C@@H]3F)c1,0.0152 µg·h/mL

# System: not listed separately
# Assay: Anti-necroptotic activity in human I2.1 cells assessed as inhibition of TNFalpha-induced necroptosis by measuring necroptosis recovery at 10 nM preincubated for 1 hr followed by TNFalpha addition and measured after 24 hrs by CCK-8 assay relative to control
# Format: functional
# Set-up: scale not given: the % may be the effect or the level left
# Settings: time 25 hrs
# In short: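 Human I2.1 cells from ATCC, seeded at low density in growth medium and incubated overnight. Compound added first. After 1 h, stimulated with TNF-α 20 ng mL⁻¹ and incubated a further 24 h. Viability read by CCK-8. Recovery is mean ± SD of at least two assays.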
row,SMILES,Activity
1,Cc1ccc(OCCCC#N)cc1-c1ccnc(NC(=O)c2nc3n(n2)C(c2ccccc2)CC3)c1 (stereo not given),35.8%
2,Cc1ccc(OCCCC(C)(C)O)cc1-c1cc(NC(=O)c2nc3n(n2)C(c2ccccc2)CC3)ncc1Cl (stereo not given),56.2%
3,COc1ccc(C)c(-c2ccnc(NC(=O)c3nc4n(n3)C(c3ccccc3)CC4)c2)c1 (stereo not given),73.7%
4,Cc1ccc(OCCCC(C)(C)O)cc1-c1cnnc(NC(=O)c2nc3n(n2)C(c2ccccc2)CC3)c1 (stereo not given),53.6%
5,CC(C)(O)CCCOc1cccc(-c2ccnc(NC(=O)c3nc4n(n3)C(c3ccccc3)CC4)c2)c1 (stereo not given),86.1%
6,Cc1ccc(OCCCC(C)(C)O)cc1-c1ccnc(NC(=O)c2nc(Cc3ccccc3)n[nH]2)c1,90%
7,Cc1ccc(OCCCC(C)(C)O)cc1-c1cc(NC(=O)c2nc3n(n2)C(c2ccccc2)CC3)ncc1F (stereo not given),58.1%
8,Cc1ccc(OCCCC(C)(C)O)cc1-c1ccnc(NC(=O)c2nc3n(n2)C(C2CCCCC2)CC3)c1 (stereo not given),61.2%
9,Cc1ccc(OCCCC(C)(C)O)cc1-c1cc(NC(=O)c2nc3n(n2)C(c2ccccc2)CC3)ncc1C (stereo not given),72.7%
10,Cc1ccc(OCCCC(C)(C)O)cc1-c1ccnc(NC(=O)c2nc3n(n2)C(c2ccccc2F)CC3)c1 (stereo not given),62.7%
11,Cc1ccc(OCCC2CCOCC2)cc1-c1ccnc(NC(=O)c2nc3n(n2)[C@H](c2ccccc2)C[C@@H]3F)c1,70.5%
12,Cc1ccc(OCCC2CCOCC2)cc1-c1ccnc(NC(=O)c2nc3n(n2)C(c2ccccc2)CC3)c1 (stereo not given),91.9%
13,Cc1ccc(OCCN2CCOCC2)cc1-c1ccnc(NC(=O)c2nc3n(n2)[C@H](c2ccccc2)C[C@@H]3F)c1,97.9%
14,CC(C)(O)CCCOc1ccc(Cl)c(-c2ccnc(NC(=O)c3nc4n(n3)C(c3ccccc3)CC4)c2)c1 (stereo not given),80.6%
15,Cc1ccc(OCC(C)(C)O)cc1-c1ccnc(NC(=O)c2nc3n(n2)C(c2ccccc2)CC3)c1 (stereo not given),98.2%
16,Cc1ccc(OCCCC(C)(C)O)cc1-c1ccnc(NC(=O)c2nc3n(n2)[C@H](c2ccccc2)C[C@H]3F)c1 (relative stereo),98.9%
17,Cc1ccc(OCCCC(C)(C)O)cc1-c1ccnc(NC(=O)c2nc3n(n2)C(c2ccc(F)cc2)CC3)c1 (stereo not given),60.1%
18,Cc1ccc(OCCCC(C)(C)O)cc1-c1ccnc(NC(=O)c2nc3n(n2)C(c2cccc(F)c2)CC3)c1 (stereo not given),58.1%
19,Cc1ccc(OCCCC(C)(C)O)cc1-c1ccnc(NC(=O)c2nc3n(n2)C(C2CCCC2)CC3)c1 (stereo not given),73.2%
20,Cc1ccc(OCCCC(C)(C)O)cc1-c1ccnc(NC(=O)c2nc3n(n2)C(c2ccccc2)CC3)c1 (stereo not given),81.2%
21,Cc1ccc(OCCCC(C)(C)O)cc1-c1ccnc(NC(=O)c2nc3n(n2)[C@@H](c2ccccc2)C[C@H]3F)c1 (relative stereo),80.6%

# System: not listed separately
# Assay: Elimination half-life in Sprague-Dawley rat at 3 mg/kg, po by LC-MS/MS analysis
# Format: ADME, organism-based
# Settings: in vivo, read-out: beta t1/2 (converted)
# In short: as §2
row,SMILES,half-life
1,Cc1ccc(OCCN2CCOCC2)cc1-c1ccnc(NC(=O)c2nc3n(n2)[C@H](c2ccccc2)C[C@@H]3F)c1,1.91 h

# System: HT-29
# Assay: Anti-necroptotic activity in human HT-29 cells assessed as inhibition of TNFalpha/Z-VAD-fmk/AT-406-induced necroptosis preincubated for 30 mins followed by TNFalpha/Z-VAD-fmk/AT-406 addition and measured after 16 to 20 hrs by CCK-8 assay
# Format: functional, cell-based
# Settings: not given
row,SMILES,IC50
1,Cc1ccc(OCCCC(C)(C)O)cc1-c1ccnc(NC(=O)c2nc(Cc3ccccc3)n[nH]2)c1,< 0.1 µM

# Biological target: T1, Receptor-interacting serine/threonine-protein kinase 1 (Homo sapiens) (UniProt Q13546)
# T1 sequence (whole entry): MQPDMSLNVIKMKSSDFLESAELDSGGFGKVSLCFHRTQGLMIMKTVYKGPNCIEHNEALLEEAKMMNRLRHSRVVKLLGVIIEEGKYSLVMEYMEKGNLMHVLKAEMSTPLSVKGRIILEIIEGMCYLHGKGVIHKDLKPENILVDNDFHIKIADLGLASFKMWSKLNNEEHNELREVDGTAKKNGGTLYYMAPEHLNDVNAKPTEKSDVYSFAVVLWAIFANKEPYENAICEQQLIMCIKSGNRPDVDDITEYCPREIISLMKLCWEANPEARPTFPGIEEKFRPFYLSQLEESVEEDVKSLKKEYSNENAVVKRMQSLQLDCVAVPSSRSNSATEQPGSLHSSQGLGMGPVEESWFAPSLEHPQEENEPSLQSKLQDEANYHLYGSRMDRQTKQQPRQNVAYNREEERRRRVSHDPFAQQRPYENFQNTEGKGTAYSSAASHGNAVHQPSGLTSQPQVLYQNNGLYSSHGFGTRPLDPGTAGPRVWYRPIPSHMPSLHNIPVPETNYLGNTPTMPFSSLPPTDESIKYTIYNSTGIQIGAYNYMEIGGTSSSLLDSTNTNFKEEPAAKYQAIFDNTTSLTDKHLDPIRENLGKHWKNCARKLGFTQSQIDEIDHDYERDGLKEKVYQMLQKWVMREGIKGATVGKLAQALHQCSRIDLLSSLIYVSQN
# Assay: Inhibition of recombinant human N-terminal GST-tagged RIPK1 (1 to 327 residues) expressed in baculovirus infected Sf9 insect cells at 1 uM using myelin basic protein as substrate by ADP-glo assay relative to control
# Settings: not given
# In short: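 RIPK1 kinase activity tested at 1 μM. Read-out is luminescence. Inhibition% = (DMSO-control specific signal − inhibitor specific signal)/DMSO-control specific signal × 100.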
row,SMILES,inhibition
1,Cc1ccc(OCCC2CCOCC2)cc1-c1ccnc(NC(=O)c2nc3n(n2)[C@@H](c2ccccc2)C[C@H]3F)c1,< 0%
2,Cc1ccc(OCCN2CCOCC2)cc1-c1ccnc(NC(=O)c2nc3n(n2)[C@@H](c2ccccc2)C[C@H]3F)c1,< 0%
3,Cc1ccc(OCCC2CCOCC2)cc1-c1ccnc(NC(=O)c2nc3n(n2)[C@H](c2ccccc2)C[C@@H]3F)c1,78.8%
4,Cc1ccc(OCCN2CCOCC2)cc1-c1ccnc(NC(=O)c2nc3n(n2)[C@H](c2ccccc2)C[C@@H]3F)c1,79.1%

# System: Hepa 1-6
# Assay: Anti-necroptotic activity in mouse Hepa1-6 cells assessed as inhibition of TNFalpha/BV6/Z-VAD-induced necroptosis by measuring necroptosis recovery at 1 uM measured after 24 hrs by CCK-8 assay relative to control
# Format: functional
# Set-up: scale not given: the % may be the effect or the level left
# Settings: not given
# In short: as §1
row,SMILES,Activity
1,CC(C)(O)CCCOc1cccc(-c2ccnc(NC(=O)c3nc4n(n3)C(c3ccccc3)CC4)c2)c1 (stereo not given),2.2%
2,Cc1ccc(OCCCC(C)(C)O)cc1-c1ccnc(NC(=O)c2nc(Cc3ccccc3)n[nH]2)c1,<0%
3,Cc1ccc(OCCC2CCOCC2)cc1-c1ccnc(NC(=O)c2nc3n(n2)C(c2ccccc2)CC3)c1 (stereo not given),96.6%
4,CC(C)(O)CCCOc1ccc(Cl)c(-c2ccnc(NC(=O)c3nc4n(n3)C(c3ccccc3)CC4)c2)c1 (stereo not given),2.9%
5,Cc1ccc(OCC(C)(C)O)cc1-c1ccnc(NC(=O)c2nc3n(n2)C(c2ccccc2)CC3)c1 (stereo not given),94.1%
6,Cc1ccc(OCCCC(C)(C)O)cc1-c1ccnc(NC(=O)c2nc3n(n2)[C@H](c2ccccc2)C[C@H]3F)c1 (relative stereo),104.2%
7,Cc1ccc(OCCCC(C)(C)O)cc1-c1ccnc(NC(=O)c2nc3n(n2)C(c2ccccc2)CC3)c1 (stereo not given),86.6%
8,Cc1ccc(OCCCC(C)(C)O)cc1-c1ccnc(NC(=O)c2nc3n(n2)[C@@H](c2ccccc2)C[C@H]3F)c1 (relative stereo),110%

# System: not listed separately
# Assay: Tmax in Sprague-Dawley rat at 3 mg/kg, po by LC-MS/MS analysis
# Format: ADME, organism-based
# Settings: in vivo
# In short: as §2
row,SMILES,Tmax
1,Cc1ccc(OCCN2CCOCC2)cc1-c1ccnc(NC(=O)c2nc3n(n2)[C@H](c2ccccc2)C[C@@H]3F)c1,0.67 h

# System: not listed separately
# Assay: Cmax in Sprague-Dawley rat at 3 mg/kg, po by LC-MS/MS analysis
# Format: ADME, organism-based
# Settings: in vivo
# In short: as §2
row,SMILES,Cmax
1,Cc1ccc(OCCN2CCOCC2)cc1-c1ccnc(NC(=O)c2nc3n(n2)[C@H](c2ccccc2)C[C@@H]3F)c1,8.9 ng/mL

# System: Hepa 1-6
# Assay: Anti-necroptotic activity in mouse Hepa1-6 cells assessed as inhibition of TNFalpha/BV6/Z-VAD-induced necroptosis by measuring necroptosis recovery at 100 nM measured after 24 hrs by CCK-8 assay relative to control
# Format: functional
# Set-up: scale not given: the % may be the effect or the level left
# Settings: not given
# In short: as §1
row,SMILES,Activity
1,Cc1ccc(OCCC2CCOCC2)cc1-c1ccnc(NC(=O)c2nc3n(n2)C(c2ccccc2)CC3)c1 (stereo not given),10.7%
2,Cc1ccc(OCC(C)(C)O)cc1-c1ccnc(NC(=O)c2nc3n(n2)C(c2ccccc2)CC3)c1 (stereo not given),10.9%
3,Cc1ccc(OCCCC(C)(C)O)cc1-c1ccnc(NC(=O)c2nc3n(n2)[C@H](c2ccccc2)C[C@H]3F)c1 (relative stereo),41.3%
4,Cc1ccc(OCCCC(C)(C)O)cc1-c1ccnc(NC(=O)c2nc3n(n2)C(c2ccccc2)CC3)c1 (stereo not given),26.1%
5,Cc1ccc(OCCCC(C)(C)O)cc1-c1ccnc(NC(=O)c2nc3n(n2)[C@@H](c2ccccc2)C[C@H]3F)c1 (relative stereo),107.6%
